Results from ChEMBL document CHEMBL1152173, “Synthesis and in vitro evaluation of the antifungal activities of dihydropyrimidinones” (2008).
Values after ≈ are worked out from the molar mass of the structure shown. Active and inactive are the calls of the source. No cut-off for these calls is given here.

Experiments:
Trichoderma hamatum [1] = assay: Antifungal activity against Trichoderma hamatum; format: functional
Trichoderma koningii [2] = assay: Antifungal activity against Trichoderma koningii assessed as radial growth at 5% after 48 hrs by poison food technique of Flack relative to control; format: functional
Outline: (§1)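 Acetone stock added to molten sterilized PDA to final 0.5–7%, plated in 90 mm dishes with compound-free plates as control. Each plate was inoculated with a 9 mm disc from a 4-day-old culture, incubated at 25 ± 1 °C, and colony diameter measured at 24 h intervals. % inhibition = (control − treatment)/control × 100; three replicates averaged.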

Trichoderma hamatum [3] = assay: Antifungal activity against Trichoderma hamatum assessed as radial growth at 0.5% after 72 hrs by poison food technique of Flack relative to control; format: functional
Aspergillus niger [4] = assay: Antifungal activity against Aspergillus niger assessed as radial growth at 0.5% after 72 hrs by poison food technique of Flack relative to control; format: functional
Trichoderma koningii [5] = assay: Antifungal activity against Trichoderma koningii assessed as radial growth at 5% after 72 hrs by poison food technique of Flack relative to control; format: functional; outline: as §1
Aspergillus niger [6] = assay: Antifungal activity against Aspergillus niger assessed as radial growth at 5% after 72 hrs by poison food technique of Flack relative to control; format: functional
Trichoderma hamatum [7] = assay: Antifungal activity against Trichoderma hamatum assessed as radial growth at 5% after 24 hrs by poison food technique of Flack relative to control; format: functional; outline: as §1
Aspergillus niger [8] = assay: Antifungal activity against Aspergillus niger assessed as radial growth at 7% after 24 hrs by poison food technique of Flack relative to control; format: functional
Aspergillus niger [9] = assay: Antifungal activity against Aspergillus niger assessed as radial growth at 3% after 72 hrs by poison food technique of Flack relative to control; format: functional
Trichoderma hamatum [10] = assay: Antifungal activity against Trichoderma hamatum assessed as radial growth at 7% after 72 hrs by poison food technique of Flack relative to control; format: functional; outline: as §1
Trichoderma koningii [11] = assay: Antifungal activity against Trichoderma koningii assessed as radial growth at 0.5% after 48 hrs by poison food technique of Flack relative to control; format: functional; outline: as §1
Aspergillus niger [12] = assay: Antifungal activity against Aspergillus niger assessed as radial growth at 1% after 48 hrs by poison food technique of Flack relative to control; format: functional
Trichoderma koningii [13] = assay: Antifungal activity against Trichoderma koningii assessed as radial growth at 3% after 72 hrs by poison food technique of Flack relative to control; format: functional; outline: as §1
Trichoderma hamatum [14] = assay: Antifungal activity against Trichoderma hamatum assessed as radial growth at 7% after 24 hrs by poison food technique of Flack relative to control; format: functional; outline: as §1
Trichoderma hamatum [15] = assay: Antifungal activity against Trichoderma hamatum assessed as radial growth at 7% after 24 hrs by poison food technique of Flack; format: functional, organism-based
Outline: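 Poisoned-food method: acetone stock mixed into molten sterilized potato dextrose agar to final 0.5, 1, 3, 5 or 7%, poured into 90 mm plates. Plates were inoculated with a 9 mm mycelial disc from a 4-day-old pure culture and incubated at 25 ± 1 °C. Colony diameter (mm) was read every 24 h; mean of three replicates.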

Trichoderma hamatum [16] = assay: Antifungal activity against Trichoderma hamatum assessed as radial growth at 0.5% after 48 hrs by poison food technique of Flack relative to control; format: functional
Aspergillus niger [17] = assay: Antifungal activity against Aspergillus niger assessed as radial growth at 1% after 24 hrs by poison food technique of Flack relative to control; format: functional
Trichoderma hamatum [18] = assay: Antifungal activity against Trichoderma hamatum assessed as radial growth at 1% after 24 hrs by poison food technique of Flack relative to control; format: functional
Aspergillus niger [19] = assay: Antifungal activity against Aspergillus niger assessed as radial growth at 7% after 48 hrs by poison food technique of Flack relative to control; format: functional
Trichoderma koningii [20] = assay: Antifungal activity against Trichoderma koningii assessed as radial growth at 3% after 48 hrs by poison food technique of Flack relative to control; format: functional; outline: as §1
Aspergillus niger [21] = assay: Antifungal activity against Aspergillus niger assessed as radial growth at 7% after 72 hrs by poison food technique of Flack relative to control; format: functional
Trichoderma koningii [22] = assay: Antifungal activity against Trichoderma koningii assessed as radial growth at 3% after 24 hrs by poison food technique of Flack relative to control; format: functional; outline: as §1
Aspergillus niger [23] = assay: Antifungal activity against Aspergillus niger assessed as radial growth at 3% after 24 hrs by poison food technique of Flack relative to control; format: functional
Trichoderma hamatum [24] = assay: Antifungal activity against Trichoderma hamatum assessed as radial growth at 3% after 24 hrs by poison food technique of Flack relative to control; format: functional
Trichoderma koningii [25] = assay: Antifungal activity against Trichoderma koningii assessed as radial growth at 5% after 24 hrs by poison food technique of Flack relative to control; format: functional; outline: as §1
Aspergillus niger [26] = assay: Antifungal activity against Aspergillus niger assessed as radial growth at 1% after 72 hrs by poison food technique of Flack relative to control; format: functional
Trichoderma koningii [27] = assay: Antifungal activity against Trichoderma koningii assessed as radial growth at 7% after 72 hrs by poison food technique of Flack relative to control; format: functional; outline: as §1
Aspergillus niger [28] = assay: Antifungal activity against Aspergillus niger assessed as radial growth at 0.5% after 24 hrs by poison food technique of Flack relative to control; format: functional
Trichoderma hamatum [29] = assay: Antifungal activity against Trichoderma hamatum assessed as radial growth at 0.5% after 24 hrs by poison food technique of Flack relative to control; format: functional
Trichoderma hamatum [30] = assay: Antifungal activity against Trichoderma hamatum assessed as radial growth at 3% after 48 hrs by poison food technique of Flack relative to control; format: functional
Trichoderma koningii [31] = assay: Antifungal activity against Trichoderma koningii; format: functional
Aspergillus niger [32] = assay: Antifungal activity against Aspergillus niger assessed as radial growth at 5% after 48 hrs by poison food technique of Flack relative to control; format: functional
Aspergillus niger [33] = assay: Antifungal activity against Aspergillus niger assessed as radial growth at 3% after 48 hrs by poison food technique of Flack relative to control; format: functional
Trichoderma hamatum [34] = assay: Antifungal activity against Trichoderma hamatum assessed as radial growth at 7% after 48 hrs by poison food technique of Flack relative to control; format: functional; outline: as §1
Trichoderma koningii [35] = assay: Antifungal activity against Trichoderma koningii assessed as radial growth at 1% after 48 hrs by poison food technique of Flack relative to control; format: functional; outline: as §1
Trichoderma koningii [36] = assay: Antifungal activity against Trichoderma koningii assessed as radial growth at 1% after 72 hrs by poison food technique of Flack relative to control; format: functional; outline: as §1
Trichoderma hamatum [37] = assay: Antifungal activity against Trichoderma hamatum assessed as radial growth at 1% after 48 hrs by poison food technique of Flack relative to control; format: functional
Trichoderma hamatum [38] = assay: Antifungal activity against Trichoderma hamatum assessed as radial growth at 3% after 72 hrs by poison food technique of Flack relative to control; format: functional
Trichoderma koningii [39] = assay: Antifungal activity against Trichoderma koningii assessed as radial growth at 0.5% after 72 hrs by poison food technique of Flack relative to control; format: functional; outline: as §1
Trichoderma koningii [40] = assay: Antifungal activity against Trichoderma koningii assessed as radial growth at 1% after 24 hrs by poison food technique of Flack relative to control; format: functional; outline: as §1
Trichoderma koningii [41] = assay: Antifungal activity against Trichoderma koningii assessed as radial growth at 0.5% after 24 hrs by poison food technique of Flack relative to control; format: functional; outline: as §1
Trichoderma koningii [42] = assay: Antifungal activity against Trichoderma koningii assessed as radial growth at 7% after 48 hrs by poison food technique of Flack relative to control; format: functional; outline: as §1
Trichoderma hamatum [43] = assay: Antifungal activity against Trichoderma hamatum assessed as radial growth at 5% after 48 hrs by poison food technique of Flack relative to control; format: functional; outline: as §1
Trichoderma hamatum [44] = assay: Antifungal activity against Trichoderma hamatum assessed as radial growth at 1% after 72 hrs by poison food technique of Flack relative to control; format: functional

CCOC(=O)C1=C(C)NC(=O)NC1c1ccccc1O (stereo not drawn)
MIC (Trichoderma hamatum [1]): 0.025 µg/mL (≈ 0.0905 µM)
inhibition (INH) (Trichoderma koningii [2]): 70.83%
inhibition (INH) (Trichoderma hamatum [3]): 0%
inhibition (INH) (Aspergillus niger [4]): 33.35%
inhibition (INH) (Trichoderma koningii [5]): 55.7%
inhibition (INH) (Aspergillus niger [6]): 66.07%
inhibition (INH) (Trichoderma hamatum [7]): 89.47%
inhibition (INH) (Aspergillus niger [8]): 100%
inhibition (INH) (Aspergillus niger [9]): 60.71%
inhibition (INH) (Trichoderma hamatum [10]): 96.78%
inhibition (INH) (Trichoderma koningii [11]): 0%
inhibition (INH) (Aspergillus niger [12]): 17.75%
inhibition (INH) (Trichoderma koningii [13]): 25.16%
inhibition (INH) (Trichoderma hamatum [14]): 100%
Activity (Trichoderma hamatum [15]): Active
inhibition (INH) (Trichoderma hamatum [16]): 0%
inhibition (INH) (Aspergillus niger [17]): 0%
inhibition (INH) (Trichoderma hamatum [18]): 21.05%
inhibition (INH) (Aspergillus niger [19]): 100%
inhibition (INH) (Trichoderma koningii [20]): 38.81%
inhibition (INH) (Aspergillus niger [21]): 92.85%
inhibition (INH) (Trichoderma koningii [22]): 50.72%
inhibition (INH) (Aspergillus niger [23]): 37.6%
inhibition (INH) (Trichoderma hamatum [24]): 63.84%
inhibition (INH) (Trichoderma koningii [25]): 79.71%
inhibition (INH) (Aspergillus niger [26]): 16.07%
inhibition (INH) (Trichoderma koningii [27]): 97.31%
inhibition (INH) (Aspergillus niger [28]): 0%
inhibition (INH) (Trichoderma hamatum [29]): 0%
inhibition (INH) (Trichoderma hamatum [30]): 68.75%
MIC (Trichoderma koningii [31]): 0.025 µg/mL (≈ 0.0905 µM)
inhibition (INH) (Aspergillus niger [32]): 65.66%
inhibition (INH) (Aspergillus niger [33]): 64.58%
inhibition (INH) (Trichoderma hamatum [34]): 100%
inhibition (INH) (Trichoderma koningii [35]): 5.2%
inhibition (INH) (Trichoderma koningii [36]): 0.67%
inhibition (INH) (Trichoderma hamatum [37]): 22.44%
inhibition (INH) (Trichoderma hamatum [38]): 59.1%
inhibition (INH) (Trichoderma koningii [39]): 0%
inhibition (INH) (Trichoderma koningii [40]): 0%
inhibition (INH) (Trichoderma koningii [41]): 0%
inhibition (INH) (Trichoderma koningii [42]): 100%
inhibition (INH) (Trichoderma hamatum [43]): 94.23%
inhibition (INH) (Trichoderma hamatum [44]): 15.84%

CCOC(=O)C1=C(C)NC(=S)NC1c1ccccc1 (stereo not drawn)
MIC (Trichoderma hamatum [1]): 0.025 µg/mL (≈ 0.0905 µM)
inhibition (INH) (Trichoderma koningii [2]): 87.34%
inhibition (INH) (Trichoderma hamatum [3]): 0%
inhibition (INH) (Aspergillus niger [4]): 0%
inhibition (INH) (Trichoderma koningii [5]): 79.82%
inhibition (INH) (Aspergillus niger [6]): 55.63%
inhibition (INH) (Trichoderma hamatum [7]): 89.18%
inhibition (INH) (Aspergillus niger [8]): 100%
inhibition (INH) (Aspergillus niger [9]): 36.36%
inhibition (INH) (Trichoderma hamatum [10]): 95.98%
inhibition (INH) (Trichoderma koningii [11]): 0%
inhibition (INH) (Aspergillus niger [12]): 0%
inhibition (INH) (Trichoderma koningii [13]): 62.71%
inhibition (INH) (Trichoderma hamatum [14]): 100%
Activity (Trichoderma hamatum [15]): Active
inhibition (INH) (Trichoderma hamatum [16]): 8.81%
inhibition (INH) (Aspergillus niger [17]): 0%
inhibition (INH) (Trichoderma hamatum [18]): 47.78%
inhibition (INH) (Aspergillus niger [19]): 100%
inhibition (INH) (Trichoderma koningii [20]): 68.08%
inhibition (INH) (Aspergillus niger [21]): 100%
inhibition (INH) (Trichoderma koningii [22]): 56.03%
inhibition (INH) (Aspergillus niger [23]): 33.33%
inhibition (INH) (Trichoderma hamatum [24]): 67.13%
inhibition (INH) (Trichoderma koningii [25]): 89.2%
inhibition (INH) (Aspergillus niger [26]): 0%
inhibition (INH) (Trichoderma koningii [27]): 84.42%
inhibition (INH) (Aspergillus niger [28]): 0%
inhibition (INH) (Trichoderma hamatum [29]): 17.13%
inhibition (INH) (Trichoderma hamatum [30]): 67.62%
MIC (Trichoderma koningii [31]): 0.025 µg/mL (≈ 0.0905 µM)
inhibition (INH) (Aspergillus niger [32]): 54.54%
inhibition (INH) (Aspergillus niger [33]): 47.81%
inhibition (INH) (Trichoderma hamatum [34]): 100%
inhibition (INH) (Trichoderma koningii [35]): 0%
inhibition (INH) (Trichoderma koningii [36]): 0%
inhibition (INH) (Trichoderma hamatum [37]): 18.65%
inhibition (INH) (Trichoderma hamatum [38]): 37.65%
inhibition (INH) (Trichoderma koningii [39]): 0%
inhibition (INH) (Trichoderma koningii [40]): 0%
inhibition (INH) (Trichoderma koningii [41]): 0%
inhibition (INH) (Trichoderma koningii [42]): 90.96%
inhibition (INH) (Trichoderma hamatum [43]): 93%
inhibition (INH) (Trichoderma hamatum [44]): 0%
